ChEMBL document CHEMBL3826910, “Discovery of 3-(5'-Substituted)-Benzimidazole-5-(1-(3,5-dichloropyridin-4-yl)ethoxy)-1H-indazoles as Potent Fibroblast Growth Factor Receptor Inhibitors: Design, Synthesis, and Biological Evaluation” (J Med Chem, 2016)
Calls of active or inactive are those of the source. No cut-off for these calls is given here.

Key:
[1] = Tmax in Sprague-Dawley rat at 5 mg/kg, po; type: ADME, organism-based; conditions: in vivo
Procedure, shortened: (§1)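 Male SD rats (n = 3) dosed orally by gavage at 5 mg/kg as a suspension in 0.5% CMC-Na. Quantified by LC-MS/MS. An IV arm (1 mg/kg) was run in parallel.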

[2] = biological target: Platelet-derived growth factor receptor beta (Homo sapiens, UniProt P09619); assay: Inhibition of recombinant human PDGFRbeta using poly (Glu, Tyr) 4:1 as substrate after 60 mins by ELISA
Procedure, shortened: (§2)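 Purified recombinant kinases tested by ELISA on plates pre-coated with 20 µg/mL poly(Glu,Tyr) 4:1. Reaction run 60 min at 37 °C. Read-out: PY99 anti-phosphotyrosine antibody, HRP anti-mouse IgG and o-phenylenediamine/H2O2, with A490 measured. IC50 from inhibition curves, two independent experiments.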

Ephrin type-A receptor 2 = Ephrin type-A receptor 2 (Homo sapiens, UniProt P29317); assay: Inhibition of recombinant human EPHA2 using poly (Glu, Tyr) 4:1 as substrate after 60 mins by ELISA; procedure, shortened: as §2
[3] = biological target: Fibroblast growth factor receptor 3 (Homo sapiens, UniProt P22607); assay: Inhibition of recombinant human FGFR3 using poly (Glu, Tyr) 4:1 as substrate after 60 mins by ELISA; procedure, shortened: as §2
Fibroblast growth factor receptor 3, sequence (P22607 whole entry): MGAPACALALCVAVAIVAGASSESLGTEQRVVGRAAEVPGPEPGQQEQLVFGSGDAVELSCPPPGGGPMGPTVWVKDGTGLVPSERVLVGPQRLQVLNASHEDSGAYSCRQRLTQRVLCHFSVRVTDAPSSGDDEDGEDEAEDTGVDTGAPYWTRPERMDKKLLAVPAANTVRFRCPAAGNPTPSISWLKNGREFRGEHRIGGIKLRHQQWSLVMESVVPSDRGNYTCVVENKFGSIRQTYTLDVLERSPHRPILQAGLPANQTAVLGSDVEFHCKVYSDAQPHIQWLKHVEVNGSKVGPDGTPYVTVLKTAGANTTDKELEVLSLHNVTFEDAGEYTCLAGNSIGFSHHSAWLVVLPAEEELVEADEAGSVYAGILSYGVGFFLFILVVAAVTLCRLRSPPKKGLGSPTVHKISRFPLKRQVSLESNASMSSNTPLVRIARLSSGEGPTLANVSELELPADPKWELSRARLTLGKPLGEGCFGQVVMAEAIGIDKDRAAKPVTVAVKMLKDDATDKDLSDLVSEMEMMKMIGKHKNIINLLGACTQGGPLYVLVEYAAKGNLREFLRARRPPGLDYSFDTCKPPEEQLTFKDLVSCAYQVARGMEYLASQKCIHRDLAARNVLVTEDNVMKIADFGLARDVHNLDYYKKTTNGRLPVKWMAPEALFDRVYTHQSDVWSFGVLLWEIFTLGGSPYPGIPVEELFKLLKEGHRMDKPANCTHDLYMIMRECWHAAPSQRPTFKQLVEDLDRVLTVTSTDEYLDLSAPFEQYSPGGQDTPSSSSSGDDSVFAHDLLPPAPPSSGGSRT

[4] = biological target: T1, Fibroblast growth factor receptor 1 (Homo sapiens, UniProt P11362); assay: Inhibition of FGFR1 phosphorylation in human KG1 cells after 2 hrs by Western blot method; type: cell-based; conditions: KG-1
Procedure, shortened: (§3)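 KG-1 cells treated at indicated concentrations for 2 h, then lysed in 1× SDS sample buffer. Lysates run on 10% SDS-PAGE, transferred to nitrocellulose, and probed for phospho-FGFR, PLCγ and Erk. Detection by enhanced chemiluminescence.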
Target sequence in this assay (P11362 22-822 limits assumed): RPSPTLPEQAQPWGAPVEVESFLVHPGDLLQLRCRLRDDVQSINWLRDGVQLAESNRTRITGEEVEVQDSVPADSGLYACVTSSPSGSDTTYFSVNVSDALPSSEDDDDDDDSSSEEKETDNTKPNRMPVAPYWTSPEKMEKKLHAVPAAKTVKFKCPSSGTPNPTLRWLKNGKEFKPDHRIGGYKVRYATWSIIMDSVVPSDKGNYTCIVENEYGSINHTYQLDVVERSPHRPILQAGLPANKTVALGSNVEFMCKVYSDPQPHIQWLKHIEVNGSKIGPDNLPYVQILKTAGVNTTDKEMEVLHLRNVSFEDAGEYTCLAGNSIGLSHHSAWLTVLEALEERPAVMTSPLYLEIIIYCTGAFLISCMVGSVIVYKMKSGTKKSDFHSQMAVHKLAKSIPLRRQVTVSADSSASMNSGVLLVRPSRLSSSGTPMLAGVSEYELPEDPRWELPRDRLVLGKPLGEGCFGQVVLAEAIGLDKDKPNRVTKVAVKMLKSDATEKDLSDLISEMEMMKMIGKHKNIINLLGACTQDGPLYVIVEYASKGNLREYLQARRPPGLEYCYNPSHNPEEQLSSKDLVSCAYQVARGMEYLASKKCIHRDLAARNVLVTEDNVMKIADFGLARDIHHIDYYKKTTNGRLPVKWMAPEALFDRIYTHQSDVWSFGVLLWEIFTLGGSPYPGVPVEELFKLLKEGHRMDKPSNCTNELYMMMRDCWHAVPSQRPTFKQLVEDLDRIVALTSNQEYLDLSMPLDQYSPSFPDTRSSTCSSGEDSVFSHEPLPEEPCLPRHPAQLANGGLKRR

[5] = biological target: Vascular endothelial growth factor receptor 1 (Homo sapiens, UniProt P17948); assay: Inhibition of recombinant human Flt1 using poly (Glu, Tyr) 4:1 as substrate after 60 mins by ELISA; procedure, shortened: as §2
Vascular endothelial growth factor receptor 1, sequence (P17948 whole entry): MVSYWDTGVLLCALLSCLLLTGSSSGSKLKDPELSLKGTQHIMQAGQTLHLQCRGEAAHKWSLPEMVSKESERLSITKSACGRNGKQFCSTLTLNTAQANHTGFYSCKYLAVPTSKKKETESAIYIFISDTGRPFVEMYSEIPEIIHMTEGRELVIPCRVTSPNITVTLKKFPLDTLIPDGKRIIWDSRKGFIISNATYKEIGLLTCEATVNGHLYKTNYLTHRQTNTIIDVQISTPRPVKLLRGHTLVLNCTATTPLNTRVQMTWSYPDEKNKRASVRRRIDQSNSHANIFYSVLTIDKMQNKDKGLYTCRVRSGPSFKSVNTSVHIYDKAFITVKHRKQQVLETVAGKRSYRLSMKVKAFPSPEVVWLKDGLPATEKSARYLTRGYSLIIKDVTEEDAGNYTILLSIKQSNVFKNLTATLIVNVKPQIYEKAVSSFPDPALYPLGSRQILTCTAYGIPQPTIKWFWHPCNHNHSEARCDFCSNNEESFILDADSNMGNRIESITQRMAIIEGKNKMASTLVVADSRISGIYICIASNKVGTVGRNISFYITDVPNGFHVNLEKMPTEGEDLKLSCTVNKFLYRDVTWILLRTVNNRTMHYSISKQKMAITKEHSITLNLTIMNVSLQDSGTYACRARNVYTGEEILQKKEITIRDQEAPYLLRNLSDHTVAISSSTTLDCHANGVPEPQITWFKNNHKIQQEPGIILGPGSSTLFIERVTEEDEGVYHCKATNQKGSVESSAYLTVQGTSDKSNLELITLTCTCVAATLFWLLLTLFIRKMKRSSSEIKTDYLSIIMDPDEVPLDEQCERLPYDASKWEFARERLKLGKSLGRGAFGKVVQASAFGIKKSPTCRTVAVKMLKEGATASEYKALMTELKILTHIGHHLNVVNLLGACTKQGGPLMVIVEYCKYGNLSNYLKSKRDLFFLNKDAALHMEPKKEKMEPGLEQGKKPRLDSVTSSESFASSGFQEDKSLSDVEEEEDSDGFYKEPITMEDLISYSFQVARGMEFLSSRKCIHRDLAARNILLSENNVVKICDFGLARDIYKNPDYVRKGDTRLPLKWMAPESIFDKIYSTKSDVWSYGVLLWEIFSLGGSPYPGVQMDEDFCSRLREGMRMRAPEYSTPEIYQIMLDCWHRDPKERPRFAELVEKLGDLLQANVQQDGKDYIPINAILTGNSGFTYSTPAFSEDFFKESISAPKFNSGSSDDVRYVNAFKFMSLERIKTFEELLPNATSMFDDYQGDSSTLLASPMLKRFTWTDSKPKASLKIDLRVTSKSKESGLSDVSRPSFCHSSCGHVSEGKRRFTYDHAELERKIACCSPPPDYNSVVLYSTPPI

[6] = biological target: Proto-oncogene tyrosine-protein kinase Src (Homo sapiens, UniProt P12931); assay: Inhibition of recombinant human c-Src using poly (Glu, Tyr) 4:1 as substrate after 60 mins by ELISA; procedure, shortened: as §2
[7] = Oral bioavailability in Sprague-Dawley rat at 5 mg/kg; type: ADME, organism-based; conditions: in vivo; procedure, shortened: as §1
NCI-H1581 [8] = assay: Antitumor activity against human NCI-H1581 cells xenografted in nude mouse assessed as tumor growth inhibition at 10 mg/kg, po qd administered for 21 days measured on day 21 post last dose relative to vehicle-treated control; type: functional; conditions: 504 h, read-out: TGI
Procedure, shortened: (§4)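 Female nude mice (4–6 weeks) housed under SPF conditions. NCI-H1581 tumours were first grown from 5 × 10^6 cells s.c., and 1.5 mm3 fragments were then transplanted s.c. into the right flank. At 115 mm3, mice were randomized and given vehicle or compound orally once daily for 21 days (2 or 10 mg/kg). Tumours were measured by caliper twice weekly, with TV = length × width²/2.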

[9] = biological target: Epidermal growth factor receptor (Homo sapiens, UniProt P00533); assay: Inhibition of recombinant human EGFR using poly (Glu, Tyr) 4:1 as substrate after 60 mins by ELISA; procedure, shortened: as §2
[10] = Clearance in Sprague-Dawley rat at 1 mg/kg, iv; type: ADME, organism-based; conditions: in vivo
[11] = AUC (0 to infinity) in Sprague-Dawley rat at 1 mg/kg, iv; type: ADME, organism-based; parameters: dose 1 mg/kg, time infinity, route intravenous; conditions: in vivo
[12] = Cmax in Sprague-Dawley rat at 1 mg/kg, iv; type: ADME, organism-based; parameters: dose 1 mg/kg, route intravenous; conditions: in vivo
Bcr/Abl fusion protein = Bcr/Abl fusion protein (Homo sapiens, UniProt P00519); assay: Inhibition of recombinant human Bcr-Abl using poly (Glu, Tyr) 4:1 as substrate after 60 mins by ELISA; type: protein assay; procedure, shortened: as §2
[13] = biological target: T1, Fibroblast growth factor receptor 1; assay: Inhibition of recombinant human FGFR1 using poly (Glu, Tyr) 4:1 as substrate after 60 mins by ELISA
[14] = AUC (0 to infinity) in Sprague-Dawley rat at 5 mg/kg, po; type: ADME, organism-based; parameters: dose 5 mg/kg, route oral, time infinity; conditions: in vivo; procedure, shortened: as §1
[15] = biological target: T2, Fibroblast growth factor receptor 2 (Homo sapiens, UniProt P21802); assay: Inhibition of FGFR2 in human SNU15 cells assessed as reduction of ERK phosphorylation at 0.1 to 10 nM after 2 hrs by Western blot method; type: cell-based
Target sequence in this assay (P21802 22-821 limits assumed): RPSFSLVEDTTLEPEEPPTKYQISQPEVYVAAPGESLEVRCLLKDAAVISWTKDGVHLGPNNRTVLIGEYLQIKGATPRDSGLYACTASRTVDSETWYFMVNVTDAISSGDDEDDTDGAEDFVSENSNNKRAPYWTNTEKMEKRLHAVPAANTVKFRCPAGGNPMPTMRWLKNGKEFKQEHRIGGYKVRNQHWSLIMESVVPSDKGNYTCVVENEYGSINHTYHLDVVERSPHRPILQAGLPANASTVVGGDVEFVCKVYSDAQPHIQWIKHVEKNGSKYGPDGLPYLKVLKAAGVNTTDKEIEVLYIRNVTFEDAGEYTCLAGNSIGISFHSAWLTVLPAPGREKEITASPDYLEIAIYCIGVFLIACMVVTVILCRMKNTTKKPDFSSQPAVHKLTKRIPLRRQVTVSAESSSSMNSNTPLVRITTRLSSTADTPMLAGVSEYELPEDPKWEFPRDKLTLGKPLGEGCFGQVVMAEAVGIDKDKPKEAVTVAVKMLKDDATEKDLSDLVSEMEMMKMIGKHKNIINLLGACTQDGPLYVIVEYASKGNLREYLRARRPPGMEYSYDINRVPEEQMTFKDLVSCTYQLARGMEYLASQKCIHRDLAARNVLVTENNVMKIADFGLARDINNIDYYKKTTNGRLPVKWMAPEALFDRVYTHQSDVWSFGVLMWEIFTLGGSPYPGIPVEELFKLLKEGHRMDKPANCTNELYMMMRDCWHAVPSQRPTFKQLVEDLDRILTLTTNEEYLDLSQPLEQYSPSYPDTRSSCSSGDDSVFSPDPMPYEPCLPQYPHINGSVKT

[16] = biological target: Platelet-derived growth factor receptor alpha (Homo sapiens, UniProt P16234); assay: Inhibition of recombinant human PDGFRalpha using poly (Glu, Tyr) 4:1 as substrate after 60 mins by ELISA; procedure, shortened: as §2
NCI-H1581 [17] = assay: Antitumor activity against human NCI-H1581 cells xenografted in po dosed nude mouse assessed as tumor growth inhibition administered as qd for 21 days measured on day 21 post last dose; type: functional, organism-based; procedure, shortened: as §4
Mus musculus = assay: Toxicity in nude mouse xenografted with human NCI-H1581 cells assessed as body weight loss at 2 to 10 mg/kg, po qd administered for 21 days measured during compound dosing; type: organism-based; conditions: in vivo, 504 h; procedure, shortened: as §4
[18] = biological target: Receptor tyrosine-protein kinase erbB-2 (Homo sapiens, UniProt P04626); assay: Inhibition of recombinant human ErbB2 using poly (Glu, Tyr) 4:1 as substrate after 60 mins by ELISA; procedure, shortened: as §2
Receptor tyrosine-protein kinase erbB-2, sequence (P04626 whole entry): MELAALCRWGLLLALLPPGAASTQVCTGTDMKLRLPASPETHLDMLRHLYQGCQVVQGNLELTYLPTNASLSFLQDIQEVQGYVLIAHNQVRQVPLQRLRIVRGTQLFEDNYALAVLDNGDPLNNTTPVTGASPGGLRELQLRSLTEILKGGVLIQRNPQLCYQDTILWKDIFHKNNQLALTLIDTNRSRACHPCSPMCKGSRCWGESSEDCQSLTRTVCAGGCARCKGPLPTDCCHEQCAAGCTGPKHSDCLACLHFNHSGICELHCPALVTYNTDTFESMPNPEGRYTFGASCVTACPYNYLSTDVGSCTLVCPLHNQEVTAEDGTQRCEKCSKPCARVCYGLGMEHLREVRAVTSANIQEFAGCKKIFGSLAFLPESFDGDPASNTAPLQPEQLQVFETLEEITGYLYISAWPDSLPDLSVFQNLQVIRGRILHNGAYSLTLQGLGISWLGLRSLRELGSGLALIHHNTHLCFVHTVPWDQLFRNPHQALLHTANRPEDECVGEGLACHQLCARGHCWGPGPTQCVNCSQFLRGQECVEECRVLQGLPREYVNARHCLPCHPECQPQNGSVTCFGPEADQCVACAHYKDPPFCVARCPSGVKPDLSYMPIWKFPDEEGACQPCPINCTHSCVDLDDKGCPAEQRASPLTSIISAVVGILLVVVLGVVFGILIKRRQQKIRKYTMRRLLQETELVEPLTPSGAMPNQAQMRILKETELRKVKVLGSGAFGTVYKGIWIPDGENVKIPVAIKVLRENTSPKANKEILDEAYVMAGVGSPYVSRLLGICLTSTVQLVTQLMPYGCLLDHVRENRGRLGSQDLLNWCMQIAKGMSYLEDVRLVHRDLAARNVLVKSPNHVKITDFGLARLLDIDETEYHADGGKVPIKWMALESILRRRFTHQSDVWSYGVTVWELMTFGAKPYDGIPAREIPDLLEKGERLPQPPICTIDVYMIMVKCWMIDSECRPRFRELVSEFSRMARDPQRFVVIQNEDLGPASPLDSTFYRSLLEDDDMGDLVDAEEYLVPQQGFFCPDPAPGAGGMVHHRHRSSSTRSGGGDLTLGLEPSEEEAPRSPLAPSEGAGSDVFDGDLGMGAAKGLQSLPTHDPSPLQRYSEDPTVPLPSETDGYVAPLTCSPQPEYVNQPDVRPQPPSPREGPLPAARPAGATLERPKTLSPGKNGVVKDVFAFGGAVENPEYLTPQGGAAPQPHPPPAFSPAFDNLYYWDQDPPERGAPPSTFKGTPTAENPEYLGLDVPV

cells [19] = conditions: Homo sapiens, RT-112, 72 h
NCI-H1581 [20] = assay: Antiproliferative activity against FGFR1-amplified human NCI-H1581 cells after 72 hrs by CCK8/MTT assay; type: functional, cell-based; conditions: NCI-H1581, 72 h
[21] = biological target: T2, Fibroblast growth factor receptor 2; assay: Inhibition of FGFR2 phosphorylation in human SNU15 cells at 0.1 to 10 nM after 2 hrs by Western blot method; type: cell-based
Target sequence in this assay (P21802 22-821 limits assumed): as the sequence (P21802 22-821 limits assumed) above

[22] = biological target: Hepatocyte growth factor receptor (Homo sapiens, UniProt P08581); assay: Inhibition of recombinant human c-Met using poly (Glu, Tyr) 4:1 as substrate after 60 mins by ELISA; procedure, shortened: as §2
[23] = biological target: T1, Fibroblast growth factor receptor 1; assay: Inhibition of FGFR1 in human KG1 cells assessed as reduction of ERK phosphorylation at 0.1 to 10 nM after 2 hrs by Western blot method; type: cell-based; conditions: KG-1; procedure, shortened: as §3
Target sequence in this assay (P11362 22-822 limits assumed): as the sequence (P11362 22-822 limits assumed) above

cells [24] = conditions: Homo sapiens, KG-1, 72 h
[25] = biological target: Proto-oncogene tyrosine-protein kinase receptor Ret (Homo sapiens, UniProt P07949); assay: Inhibition of recombinant human RET using poly (Glu, Tyr) 4:1 as substrate after 60 mins by ELISA; procedure, shortened: as §2
[26] = biological target: T2, Fibroblast growth factor receptor 2; assay: Inhibition of FGFR2 in human SNU15 cells assessed as reduction of PLCgamma phosphorylation at 0.1 to 10 nM after 2 hrs by Western blot method; type: cell-based
Target sequence in this assay (P21802 22-821 limits assumed): as the sequence (P21802 22-821 limits assumed) above

[27] = biological target: T2, Fibroblast growth factor receptor 2; assay: Inhibition of recombinant human FGFR2 using poly (Glu, Tyr) 4:1 as substrate after 60 mins by ELISA; procedure, shortened: as §2
[28] = biological target: Fibroblast growth factor receptor 4 (Homo sapiens, UniProt P22455); assay: Inhibition of recombinant human FGFR4 using poly (Glu, Tyr) 4:1 as substrate after 60 mins by ELISA; procedure, shortened: as §2
NCI-H1581 [29] = assay: Antitumor activity against FGFR1-amplified human NCI-H1581 cells xenografted in nude mouse assessed as tumor growth inhibition at 2 mg/kg, po qd administered for 21 days measured on day 21 post last dose relative to vehicle-treated control; type: functional; conditions: 504 h, read-out: TGI; procedure, shortened: as §4
cells [30] = conditions: Homo sapiens, SNU-16, 72 h

Tmax [1]: 4 h
IC50 [2]: > 1000 nM
IC50 (Ephrin type-A receptor 2): > 100 nM
IC50 [3]: 2 nM
inhibition [4]: Dose-dependent effect
IC50 [5]: > 100 nM
IC50 [6]: > 100 nM
bioavailability [7]: 33%
IC50 [9]: > 1000 nM
clearance [10]: 33.3 mL/min/kg
AUC(0-inf) [11]: 485 ng·h/mL
Cmax [12]: 300 ng/mL
IC50 (Bcr/Abl fusion protein): > 100 nM
IC50 [13]: 0.9 nM
AUC(0-inf) [14]: 799 ng·h/mL
inhibition [15]: Active
IC50 [16]: 782 nM
IC50 [18]: > 1000 nM
IC50 (cells [19]): < 0.1 nM
IC50 (NCI-H1581 [20]): 4.2 nM
inhibition [21]: Active
IC50 [22]: > 100 nM
inhibition [23]: Active
IC50 (cells [24]): < 0.1 nM
IC50 [25]: > 100 nM
inhibition [26]: Active
IC50 [27]: 2 nM
IC50 [28]: 6.1 nM
IC50 (cells [30]): < 0.1 nM
SMILES: C[C@@H](Oc1ccc2[nH]nc(-c3nc4cc(N5CCN(C)CC5)ccc4[nH]3)c2c1)c1c(Cl)cncc1Cl
inhibition in vivo at 10 mg/kg (NCI-H1581 [8]): 96.9%
TGI (NCI-H1581 [17]): Dose-dependent effect
Activity (Mus musculus): Non-toxic
inhibition in vivo at 2 mg/kg (NCI-H1581 [29]): 44.5%
